From ChEMBL document CHEMBL1147862, “Studies on synthesis and pharmacological activities of 3,6-disubstituted-1,2,4-triazolo[3,4-b]-1,3,4-thiadiazoles and their dihydro analogues” (2007)

How the values were obtained:
Format in all cases: functional
Mus musculus [1] = test: Analgesic activity in Swiss mouse assessed as increase in reaction time at 20 mg/kg, po after 30 mins by Eddy's hot plate technique
Method in brief: (§1)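 Swiss mice of either sex, 25–35 g, placed one at a time on a hot plate held at 55 °C. End point is paw licking or jumping, whichever comes first, with a 15 s cut-off to avoid paw injury. Reaction time is recorded and reported as percent increase in reaction time.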

Pseudomonas aeruginosa [2] = test: Antibacterial activity against Pseudomonas aeruginosa at 20 ug/ml by agar plate diffusion technique; details: read-out: IZ
Bacillus subtilis [3] = test: Antibacterial activity against Bacillus subtilis at 20 ug/ml by agar plate diffusion technique; details: read-out: IZ
Pseudomonas aeruginosa [4] = test: Antibacterial activity against Pseudomonas aeruginosa at 10 ug/ml by agar plate diffusion technique; details: read-out: IZ
Rattus norvegicus [5] = test: Antiinflammatory activity in Wistar Albino rat assessed as inhibition of carrageenan-induced paw oedema at 20 mg/kg after 2 hrs relative to control
Method in brief: (§2)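 Wistar albino rats, 150–200 g, six per group, dosed orally with a 20 mg/kg suspension; control gets 0.1 ml 1% gum acacia. After 30 min, 0.1 ml 1% carrageenan in saline is injected subplantar into the right hind paw. Paw volume is read by plethysmograph at 0–4 h. Inhibition = 100(1 − Vtest/Vcontrol) on mean volume increase.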

Escherichia coli [6] = test: Antibacterial activity against Escherichia coli at 20 ug/ml by agar plate diffusion technique; details: read-out: IZ
Aspergillus niger [7] = test: Antifungal activity against Aspergillus niger at 10 ug/ml by paper disc method; details: read-out: IZ
Staphylococcus aureus [8] = test: Antibacterial activity against Staphylococcus aureus at 30 ug/ml by agar plate diffusion technique; details: read-out: IZ
Staphylococcus aureus [9] = test: Antibacterial activity against Staphylococcus aureus at 10 ug/ml by agar plate diffusion technique; details: read-out: IZ
Bacillus subtilis [10] = test: Antibacterial activity against Bacillus subtilis at 10 ug/ml by agar plate diffusion technique; details: read-out: IZ
Escherichia coli [11] = test: Antibacterial activity against Escherichia coli at 30 ug/ml by agar plate diffusion technique; details: read-out: IZ
Mus musculus [12] = test: Analgesic activity in Swiss mouse assessed as increase in reaction time at 20 mg/kg, po after 60 mins by Eddy's hot plate technique; method in brief: as §1
Mus musculus [13] = test: Analgesic activity in Swiss mouse assessed as increase in reaction time at 20 mg/kg, po after 90 mins by Eddy's hot plate technique; method in brief: as §1
Rattus norvegicus [14] = test: Antiinflammatory activity in Wistar Albino rat assessed as inhibition of carrageenan-induced paw oedema at 20 mg/kg after 3 hrs relative to control; method in brief: as §2
Candida albicans [15] = test: Antifungal activity against Candida albicans at 10 ug/ml by paper disc method; details: read-out: IZ
Aspergillus niger [16] = test: Antifungal activity against Aspergillus niger at 30 ug/ml by paper disc method; details: read-out: IZ
Rattus norvegicus [17] = test: Antiinflammatory activity in Wistar Albino rat assessed as inhibition of carrageenan-induced paw oedema at 20 mg/kg after 1 hr relative to control; method in brief: as §2
Staphylococcus aureus [18] = test: Antibacterial activity against Staphylococcus aureus at 20 ug/ml by agar plate diffusion technique; details: read-out: IZ
Pseudomonas aeruginosa [19] = test: Antibacterial activity against Pseudomonas aeruginosa at 30 ug/ml by agar plate diffusion technique; details: read-out: IZ
Candida albicans [20] = test: Antifungal activity against Candida albicans at 30 ug/ml by paper disc method; details: read-out: IZ
Escherichia coli [21] = test: Antibacterial activity against Escherichia coli at 10 ug/ml by agar plate diffusion technique; details: read-out: IZ
Aspergillus niger [22] = test: Antifungal activity against Aspergillus niger at 20 ug/ml by paper disc method; details: read-out: IZ
Bacillus subtilis [23] = test: Antibacterial activity against Bacillus subtilis at 30 ug/ml by agar plate diffusion technique; details: read-out: IZ
Rattus norvegicus [24] = test: Antiinflammatory activity in Wistar Albino rat assessed as inhibition of carrageenan-induced paw oedema at 20 mg/kg after 4 hrs relative to control; method in brief: as §2
Candida albicans [25] = test: Antifungal activity against Candida albicans at 20 ug/ml by paper disc method; details: read-out: IZ

| SMILES | Activity (Mus musculus [1]) | zone of inhibition at 20 µg/mL (Pseudomonas aeruginosa [2]) | zone of inhibition at 20 µg/mL (Bacillus subtilis [3]) | zone of inhibition at 10 µg/mL (Pseudomonas aeruginosa [4]) | inhibition in vivo at 20 mg/kg (Rattus norvegicus [5]) | zone of inhibition at 20 µg/mL (Escherichia coli [6]) | zone of inhibition at 10 µg/mL (Aspergillus niger [7]) | zone of inhibition at 30 µg/mL (Staphylococcus aureus [8]) | zone of inhibition at 10 µg/mL (Staphylococcus aureus [9]) | zone of inhibition at 10 µg/mL (Bacillus subtilis [10]) | zone of inhibition at 30 µg/mL (Escherichia coli [11]) | Activity (Mus musculus [12]) | Activity (Mus musculus [13]) | inhibition in vivo at 20 mg/kg (Rattus norvegicus [14]) | zone of inhibition at 10 µg/mL (Candida albicans [15]) | zone of inhibition at 30 µg/mL (Aspergillus niger [16]) | inhibition in vivo at 20 mg/kg (Rattus norvegicus [17]) | zone of inhibition at 20 µg/mL (Staphylococcus aureus [18]) | zone of inhibition at 30 µg/mL (Pseudomonas aeruginosa [19]) | zone of inhibition at 30 µg/mL (Candida albicans [20]) | other results |
| --- | --- | --- | --- | --- | --- | --- | --- | --- | --- | --- | --- | --- | --- | --- | --- | --- | --- | --- | --- | --- | --- |
| COc1ccc(Cl)c(-c2nnc3sc(-c4ccnc(Cl)c4)nn23)c1 | 7.14% | 12.5 mm | 13.8 mm | 7.02 mm | 20.1% | 12.2 mm | 6.64 mm | 18.6 mm | 6.98 mm | 7.12 mm | 19.2 mm | 17.45% | 23% | 23.5% | 7.14 mm | 18.4 mm | 14.4% | 13.7 mm | 19.1 mm | 19.3 mm | zone of inhibition at 10 µg/mL (Escherichia coli [21]): 6.39 mm; zone of inhibition at 20 µg/mL (Aspergillus niger [22]): 11.8 mm; zone of inhibition at 30 µg/mL (Bacillus subtilis [23]): 18.6 mm; inhibition in vivo at 20 mg/kg (Rattus norvegicus [24]): 27.2%; zone of inhibition at 20 µg/mL (Candida albicans [25]): 13.7 mm |
| COc1ccc(Cc2nnc3n2NC(c2ccc([N+](=O)[O-])o2)S3)cc1OC (stereo not given) | 2.83% | 7.88 mm | 8.49 mm | 4.42 mm | 17.6% | 10 mm | 5.21 mm | 14 mm | 5.1 mm | 4.92 mm | 15 mm | 10.3% | 22.66% | 21.4% | 5.43 mm | 14.3 mm | 14.5% | 8.37 mm | 13.1 mm | 14.8 mm | zone of inhibition at 10 µg/mL (Escherichia coli [21]): 5.16 mm; zone of inhibition at 20 µg/mL (Aspergillus niger [22]): 9.64 mm; zone of inhibition at 30 µg/mL (Bacillus subtilis [23]): 13.5 mm; inhibition in vivo at 20 mg/kg (Rattus norvegicus [24]): 23.7%; zone of inhibition at 20 µg/mL (Candida albicans [25]): 10.9 mm |
| COc1ccc(Cc2nnc3sc(-c4ccnc(F)c4)nn23)cc1OC | 2.83% | 14.9 mm | 14.4 mm | 8.21 mm | 14.3% | 14.4 mm | 7.14 mm | 19.2 mm | 7.1 mm | 7.64 mm | 19.3 mm | 10.3% | 22.66% | 16.7% | 8.14 mm | 21 mm | 11.1% | 13.8 mm | 19.3 mm | 21.7 mm | zone of inhibition at 10 µg/mL (Escherichia coli [21]): 7.96 mm; zone of inhibition at 20 µg/mL (Aspergillus niger [22]): 12.4 mm; zone of inhibition at 30 µg/mL (Bacillus subtilis [23]): 19.3 mm; inhibition in vivo at 20 mg/kg (Rattus norvegicus [24]): 21.5%; zone of inhibition at 20 µg/mL (Candida albicans [25]): 14.8 mm |
| COc1ccc(Cl)c(-c2nnc3n2NC(c2cccn2C)S3)c1 (stereo not given) | 4.38% | 7.1 mm | 6.82 mm | 3.9 mm | 16.8% | 6.9 mm | 4.71 mm | 11 mm | 3.82 mm | 3.6 mm | 10.1 mm | 6.2% | 19.67% | 18.5% | 4.3 mm | 12.9 mm | 14.1% | 6.1 mm | 11.9 mm | 12.6 mm | zone of inhibition at 10 µg/mL (Escherichia coli [21]): 3.82 mm; zone of inhibition at 20 µg/mL (Aspergillus niger [22]): 7.65 mm; zone of inhibition at 30 µg/mL (Bacillus subtilis [23]): 9.33 mm; inhibition in vivo at 20 mg/kg (Rattus norvegicus [24]): 20.7%; zone of inhibition at 20 µg/mL (Candida albicans [25]): 7.4 mm |
| COc1ccc2[nH]cc(Cc3nn4c(-c5ccoc5C)nnc4s3)c2c1 | 13.84% | 9.62 mm | 9.61 mm | 5.36 mm | 20.1% | 9.35 mm | 5.06 mm | 13.3 mm | 4.85 mm | 5.82 mm | 14.2 mm | 24.76% | 31.86% | 26.1% | 5.62 mm | 13.1 mm | 16% | 9.1 mm | 14.5 mm | 13.5 mm | zone of inhibition at 10 µg/mL (Escherichia coli [21]): 5.16 mm; zone of inhibition at 20 µg/mL (Aspergillus niger [22]): 9.8 mm; zone of inhibition at 30 µg/mL (Bacillus subtilis [23]): 14.2 mm; inhibition in vivo at 20 mg/kg (Rattus norvegicus [24]): 30.8%; zone of inhibition at 20 µg/mL (Candida albicans [25]): 10.8 mm |
| COc1ccc2[nH]cc(Cc3nn4c(Cc5ccc(OC)c(OC)c5)nnc4s3)c2c1 | 11.92% | 8.42 mm | 8.18 mm | 4.9 mm | 11.6% | 8.49 mm | 4.24 mm | 13.6 mm | 4.82 mm | 4.92 mm | 12.9 mm | 19.06% | 28.32% | 19.1% | 4.12 mm | 10.4 mm | 4.11% | 8.39 mm | 12.3 mm | 10 mm | zone of inhibition at 10 µg/mL (Escherichia coli [21]): 4.72 mm; zone of inhibition at 20 µg/mL (Aspergillus niger [22]): 8.1 mm; zone of inhibition at 30 µg/mL (Bacillus subtilis [23]): 13.7 mm; inhibition in vivo at 20 mg/kg (Rattus norvegicus [24]): 29.6%; zone of inhibition at 20 µg/mL (Candida albicans [25]): 8.3 mm |
| COc1ccc(Cc2nnc3sc(-c4ccnc(Cl)c4)nn23)cc1OC | 6.24% | 12.2 mm | 13.9 mm | 6.93 mm | 13.2% | 12.8 mm | 7.23 mm | 18.1 mm | 7.05 mm | 7.19 mm | 19.7 mm | 12.55% | 23.89% | 22.5% | 6.82 mm | 18.4 mm | 11.2% | 13.6 mm | 19.4 mm | 19.4 mm | zone of inhibition at 10 µg/mL (Escherichia coli [21]): 6.72 mm; zone of inhibition at 20 µg/mL (Aspergillus niger [22]): 13 mm; zone of inhibition at 30 µg/mL (Bacillus subtilis [23]): 18.9 mm; inhibition in vivo at 20 mg/kg (Rattus norvegicus [24]): 24.2%; zone of inhibition at 20 µg/mL (Candida albicans [25]): 12.9 mm |
